Results as given in the EternaBench riboswitch data.

Tested on: MS2 coat protein
Assay: apparent Kd, MS2 coat protein; higher = weaker binding; RNA-MaP array
In short: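 Apparent Kd was taken as the median of binding curves fitted cluster by cluster. The designed RNAs were made by transcription of sequenced DNA templates on an Illumina sequencing chip and exposed to fluorescently labeled MS2 coat protein (1.5 nM to 3 μM) at room temperature, with or without input ligand, for 0.8–1.5 h at the lowest and 10–20 min at the highest concentrations. Any design measured on fewer than 10 clusters was left out.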

[1] = designed as: OFF switch for flavin mononucleotide, no ligand
[2] = ligand present: flavin mononucleotide, designed as: OFF switch for flavin mononucleotide
[3] = designed as: ON switch for flavin mononucleotide, no ligand
[4] = ligand present: flavin mononucleotide, designed as: ON switch for flavin mononucleotide
[5] = designed as: OFF switch for theophylline, no ligand
[6] = ligand present: theophylline, designed as: OFF switch for theophylline
[7] = designed as: ON switch for theophylline, no ligand
[8] = ligand present: theophylline, designed as: ON switch for theophylline

GUACACUCCACAGGAUAUGGUGUAGACCCUACGCCAGAAGGGUGCGUGGGUACAUGAGGAUCACCCAUGUUAAGUUUACAUACG
apparent Kd [1]: 0.0129 µM
apparent Kd [2]: 0.0155 µM

CGCAGACAUGAGGAUCACCCAUGUACCAUGAACAGGAAUACAAGAAGGGCAAACUUUAGAUUGAUGCAGGAUAUUGUCACGAGA
apparent Kd [3]: 0.0258 µM
apparent Kd [4]: 0.014 µM

CCUUUACAUGAGGAUCACCCAUGUGAAAUGGAUUGCGUAAAUAGAAGGCAUCAGAUCGUACAUGAUGAGGAUAUAUUAUCGAGU
apparent Kd [3]: 0.0153 µM
apparent Kd [4]: 0.00744 µM

ACGUAGGGCUAGAAGGCUCUAACAAGGUGCCCAUAAAAUAACAUGAGGAUCACCCAUGUUAGUAGAGAGGAUAUAGACUCAUGU
apparent Kd [1]: 0.0185 µM
apparent Kd [2]: 0.0193 µM

CACUACUCCCAAGGAUAUUACGCUACAAAUCUUACUAACAUGAGGAUCACCCAUGUUCGGAACGGAAAGAAGGUGGGCUUAUAC
apparent Kd [3]: 0.00938 µM
apparent Kd [4]: 0.00822 µM

UUAGUACUAGGAUAUACGAUGGAAAGGAGAGCCUUACAAAUACAUGAGGAUCACCCAUGUAGAAGGAGUUGCCA
apparent Kd [1]: 0.00627 µM
apparent Kd [2]: 0.00593 µM

AAAUAUCAGUAGAAGGGCAUUUAAUCGAGACAUGCAGGAUAUACCAAUAACAGAUAAUUCUACAUGAGGAUCACCCAUGUACAG
apparent Kd [3]: 0.0127 µM
apparent Kd [4]: 0.00919 µM

GUAUGGCUCGAGGAUAUGUACGUAGGAGACUAGACAGAAGGCGAUACAUGAGGAUCACCCAUGUCCUAUUAACC
apparent Kd [1]: 0.188 µM
apparent Kd [2]: 0.129 µM

UUCUUACAUGAGGAUCACCCAUGUUCUGAUAGAGCAGGAUAUGAUGGUUAGAAGUAGAAAUCAGAAGGGCUCCAUG
apparent Kd [3]: 0.1 µM
apparent Kd [4]: 0.0198 µM

UUAACAUGAGGAUCACCCAUGUGAAGCCGGCGAUGAAUAGUACAGGAUAUCGAAUACCGCCUAGACGAGAAGGGUAUCAAUCGG
apparent Kd [3]: 0.0142 µM
apparent Kd [4]: 0.0127 µM

ACGAAUCCCGUUCCGUGAGGACAUGAGGAUCACCCAUGUUGCAGAAGGGCCGAGCGGAUGGCGAGGCAGGAUAUGCCACAGAUC
apparent Kd [1]: 0.0276 µM
apparent Kd [2]: 0.105 µM

UUUAACACCGGCAAGGAUAUUCUACAAAGAACAUGAGGAUCACCCAUGUCAACAAUCUACAUCACGAAGAAGGUGCAUCGGAUUAA
apparent Kd [3]: 0.0174 µM
apparent Kd [4]: 0.00995 µM

AAGCGUAGCUAGGAUAUGUAAUGACGGCUUUGAACAGAAGGAGCUACAUGAGGAUCACCCAUGUGUCCGACACA
apparent Kd [1]: 0.0159 µM
apparent Kd [2]: 0.125 µM

GUAGAGCUCAUAGGAUAUACUCGACCGGAGGCAGUAGAAGGAUGCGUCAAAUACAUGAGGAUCACCCAUGUGAUGGUAAUCGUC
apparent Kd [1]: 0.0136 µM
apparent Kd [2]: 0.0144 µM

AAUUGGAUCACAUGAGGAUCACCCAUGUCGGAAACUUUACUCAGAAGGAUGUGUACUUUUUCCACAUAGGAUAUGAGUACGACA
apparent Kd [1]: 0.0694 µM
apparent Kd [2]: 0.0746 µM

CUGUUUACAUGAGCCCGUCAUAUAUACGAUACCAGUUAAAGAUGAAACCCUUGGCAGCGUAGGACAUGAGGAUCACCCAUGUGCC
apparent Kd [5]: 0.0186 µM
apparent Kd [6]: 0.0331 µM

UACCUUAUUGUUAGGAUAUGCAGAUACAAAGGUGAGCAGAAGGAACAUGAGGAUCACCCAUGUAAAAUAAUAAA
apparent Kd [1]: 0.0166 µM
apparent Kd [2]: 0.048 µM

ACUAGUAGGCAAGGAUAUGGCCUCAUAAGAUAGCCAGAAGGUGCUACGGACAUGAGGAUCACCCAUGUGCAGCUCGUACGGUGG
apparent Kd [3]: 0.367 µM
apparent Kd [4]: 0.155 µM

UAUUAACAAGGAUAUACAUGAGGAUCACCCAUGUGAAACUAUUUUAUAAUAACAACAAGUAGAAGGAGUUAAAA
apparent Kd [1]: 0.0132 µM
apparent Kd [2]: 0.0108 µM

UCACUCCUGAUGGAUACCAGUUACUAACGCAACAUGAGGAUCACCCAUGUGAACACUCAGAACCCUUGGCAGCCAGGAGAACGAA
apparent Kd [7]: 0.0482 µM
apparent Kd [8]: 0.0255 µM

UGCAAAUGAUGAGAUACCAGUUCAGUUAAAUACAUGAGGAUCACCCAUGUCAGGGAACUCAACCCUUGGCAGCUCGAUGCACUCA
apparent Kd [7]: 0.0562 µM
apparent Kd [8]: 0.0149 µM

AGUGGGUGUUAUGAUACCAGCGUAAUACACAACAUGAGGAUCACCCAUGUGGAGCCUCGCCGCCCUUGGCAGCAUUGGGCCCGCA
apparent Kd [7]: 0.212 µM
apparent Kd [8]: 0.344 µM

AUAUUUUCAGGAUAUCAACUUCACUACAUGAGGAUCACCCAUGUCCUCUAUUGUUUACUGUGAGAAGGGAAAGAGA
apparent Kd [1]: 1.01 µM
apparent Kd [2]: 0.507 µM

AAGGCGUCAGGAUAUACGUCAUCUUCAAAUAACAUAACAAUACAUGAGGAUCACCCAUGUAGAAGGGACCAGCC
apparent Kd [1]: 0.00637 µM
apparent Kd [2]: 0.00646 µM

UAAUCGUAGGCGGCCGCCACUUUUUGGUAGUGUCCAUUGUACACUCACAUGAGGAUCACCCAUGUAAGGACCGGGCCCGCAUCAG
apparent Kd (designed as: OFF switch for tryptophan, no ligand): 0.017 µM
apparent Kd (ligand present: tryptophan, designed as: OFF switch for tryptophan): 0.0167 µM

GAAUUAUGACGUGAUACCAGUGGUCAAUACUGGGAACUUAACAUGAGGAUCACCCAUGUCCACCCUUGGCAGCACGCUGACAAUC
apparent Kd [5]: 0.094 µM
apparent Kd [6]: 0.236 µM

GCAAGGUUUGUAGGAUAUCGCGUGUGAUUGAACAUGAGGAUCACCCAUGUGGAGGUUCCAUUAUCCGAGAAGGACAAGACUCGA
apparent Kd [1]: 0.155 µM
apparent Kd [2]: 0.0842 µM
